# This is a sample that favours compounds with a hit; in the whole collection about 2.5% have one here.
# TRPC4 PAM: positive allosteric modulators of TRPC4, primary screen, cell-based, mouse TRPC4beta, HEK293 mu-opioid, Fluo-4 calcium | Short transient receptor potential channel 4 (Mus musculus), Q9QUQ5 | hit rate 0.42% among 310,000 | B-score at 10 µM | DAMGO EC20, Fluo-4 Ca2+ flux; hits give high values;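 active = B-score of calcium response area above 5 SD of library B-scores, with initial fluorescence ratio within 5 SD of library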
# TRPC6 inhibitor: mouse TRPC6 channel inhibitors, primary screen, cell-based, HEK293, membrane potential dye; AID 2553, 2010; B-score at 10 µM; ACh-evoked depolarization; hits give low values; hit rate 1.1% among 310,000;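 active = B-score under library mean minus 3 SD, initial fluorescence not abnormally high, positive integrated signal ratio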;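 also: B-score derived from integrated fluorescence ratio over the kinetic read; more negative B-score means stronger inhibition of depolarization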
# Pemphigus Ab inh: inhibitors of pemphigus antibody binding to DSG3, primary screen, biochemical, bead-based, flow cytometry, scFv-GFP | binding (percent of control), % at 10 µM | hit rate 0.48% among 310,000 | DSG3-coupled beads, scFv-anti-DSG3-GFP binding; hits give low values;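 active = binding more than 3 SD below its plate's average and above zero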;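 also: hits lower antibody fragment binding to DSG3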
# Target sequence (P32926 whole entry, looked up, the tested form may be a part): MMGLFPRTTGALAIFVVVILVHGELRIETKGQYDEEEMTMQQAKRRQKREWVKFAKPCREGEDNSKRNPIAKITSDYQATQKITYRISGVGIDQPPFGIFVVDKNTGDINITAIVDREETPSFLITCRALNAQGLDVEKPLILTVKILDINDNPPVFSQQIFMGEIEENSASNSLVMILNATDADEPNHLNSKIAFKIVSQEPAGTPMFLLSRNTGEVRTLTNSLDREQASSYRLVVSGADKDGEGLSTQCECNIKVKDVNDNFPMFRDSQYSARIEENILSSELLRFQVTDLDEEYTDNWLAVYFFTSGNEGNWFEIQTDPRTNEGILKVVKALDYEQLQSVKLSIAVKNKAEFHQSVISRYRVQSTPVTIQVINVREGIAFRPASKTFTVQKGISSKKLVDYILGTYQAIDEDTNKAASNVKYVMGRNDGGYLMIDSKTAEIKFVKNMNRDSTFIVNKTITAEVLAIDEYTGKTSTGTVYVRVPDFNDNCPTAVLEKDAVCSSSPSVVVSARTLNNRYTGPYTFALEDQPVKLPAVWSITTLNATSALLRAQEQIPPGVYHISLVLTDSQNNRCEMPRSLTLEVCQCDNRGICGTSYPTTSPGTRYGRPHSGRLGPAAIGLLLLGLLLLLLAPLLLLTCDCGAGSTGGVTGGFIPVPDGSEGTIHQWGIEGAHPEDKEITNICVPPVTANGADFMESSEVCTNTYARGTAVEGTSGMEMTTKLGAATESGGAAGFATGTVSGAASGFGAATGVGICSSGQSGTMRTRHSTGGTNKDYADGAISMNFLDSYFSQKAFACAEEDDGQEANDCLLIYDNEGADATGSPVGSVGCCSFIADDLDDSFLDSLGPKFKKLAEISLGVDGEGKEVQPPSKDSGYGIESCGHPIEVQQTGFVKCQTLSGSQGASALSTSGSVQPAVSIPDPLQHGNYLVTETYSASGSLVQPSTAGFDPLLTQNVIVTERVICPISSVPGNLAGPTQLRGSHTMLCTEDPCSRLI
# TRPC4 inh: inhibitors of mouse TRPC4 channel, primary screen, Fluo4 calcium, HEK293 TRPC4beta/mu-opioid cells; Short transient receptor potential channel 4 (Mus musculus), Q9QUQ5; DAMGO-evoked Fluo4 calcium flux; hits give low values; B-score at 10 µM; hit rate 0.39% among 300,000; AID 2247, 2010;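 active = B-score over 3 SD under the library average, no early fluorescence shift, positive overall ratio signal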
#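 Assay system – HEK293 line stably carrying TRPC4beta and mu-opioid receptor · Doses – single dose · Detection – Fluo4 calcium-dye fluorescence, kinetic read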
# TRPC4 agonist: activators of mouse TRPC4 channel, primary screen, Fluo4 calcium, HEK293 TRPC4beta/mu-opioid cells | Short transient receptor potential channel 4 (Mus musculus), Q9QUQ5 | Fluo4 calcium fluorescence; hits give high values | B-score at 10 µM | hit rate 0.49% among 310,000;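 active = B-score above 5 SD of library B-scores, and initial fluorescence ratio not above library mean plus 5 SD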;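 also: positive B-score marks a calcium rise read as TRPC4 activation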
#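 Incubation: 45 min room-temperature Fluo4 loading, 110 s read / System: HEK293 cells stably co-expressing mouse TRPC4beta and mu-opioid receptor / Signal: Fluo4 fluorescence, kinetic / Control set: buffer (low) and maximal DAMGO (high) / Measure: integrated baseline-normalised fluorescence ratio, converted to per-well B score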
# TRPC6 act: mouse TRPC6 channel activators, primary screen, cell-based, HEK293, membrane potential dye; Short transient receptor potential channel 6 (Mus musculus), Q61143; HEK293-TRPC6 membrane potential dye fluorescence; hits give high values; B-score at 10 µM; hit rate 0.13% among 310,000; AID 2550, 2010;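 active = B-score of the integrated fluorescence ratio above library mean plus 3 SD, and starting fluorescence ratio within library mean plus 5 SD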;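 also: higher score means more depolarization so channel activation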
# TRPC4 spec 2: mouse TRPC4 off-target activity of TRPC6 inhibitors, second screen | shares compounds with TRPC6 inhibitor | HEK293 TRPC4/MOR, membrane potential dye fluorescence; channel activated by saturating DAMGO dose | inhibition, % at 10 µM | hit rate 42% among 920;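 active = compounds whose fluorescence signal differed from control wells by over 3 SD, either direction, in both duplicate plates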
# TRPC4 spec: mouse TRPC4 modulation by TRPC6 hits, confirmation, selectivity assay for TRPC6 inhibitor project, cell-based, HEK293 TRPC4/mu-opioid, membrane potential dye | hit rate 61% among 920 | shares compounds with TRPC6 inhibitor | activity change, negative = inhibition, % at 10 µM | AID 2777, 2010 | membrane potential fluorescence;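 active = rise or fall in signal beyond 3 SD of buffer-only wells in both replicate plates, either sign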;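 also: integrated kinetic ratio of fluorescence range over baseline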
# HEK293 MPD ctr 2-1: nonspecific membrane potential effects, parental HEK293, confirmation, counter-screen for TRPC6 inhibitor project, cell-based, second counter screen | shares compounds with TRPC6 inhibitor | hit rate 31% among 920 | parental HEK293 membrane potential dye fluorescence; maximal acetylcholine challenge after compound addition | signal change vs control, % at 10 µM | AID 2779, 2010;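 active = membrane potential signal moving either way by over 3 SD of the maximum-effect control, in both duplicate plates, meaning non-specific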
# HEK293 MPD ctr-1: membrane potential modulation in parental HEK293, confirmation, counter-screen for TRPC6 inhibitor project, cell-based; shares compounds with TRPC6 inhibitor; parental HEK293 membrane potential dye fluorescence; membrane potential signal change, % at 10 µM; hit rate 60% among 920;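 active = membrane potential signal shifting up or down by more than 3 SD of buffer-only wells, on both duplicate plates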
# HEK293 MPD ctr-2: parental HEK293 membrane potential modulation, confirmation, counter-screen for TRPC6 modulator project, cell-based | shares compounds with TRPC6 inhibitor | membrane potential dye fluorescence | membrane potential signal change, % at 10 µM | hit rate 51% among 2,400;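 active = membrane potential signal moves up or down beyond 5 SD from buffer-only wells, on both duplicate plates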
# HEK293 MPD ctr 2-2: parental HEK293 nonspecific activity of TRPC6 modulators, second screen. membrane potential dye fluorescence; after compound, maximal acetylcholine stimulation. hit rate 14% among 2,400. shares compounds with TRPC6 inhibitor. inhibition, % at 10 µM;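 active = membrane potential signal drops by more than 5 SD from the mean control signal, in both duplicate plates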
# TRPC4/MOR mod: TRPC4 modulation by TRPC6 hit compounds, confirmation, selectivity assay for TRPC6 modulator project, cell-based, HEK293 TRPC4/mu-opioid, membrane potential dye, mouse | membrane potential fluorescence | percent change from control (negative = decrease, positive = increase), % at 10 µM | AID 488927, 2010 | hit rate 69% among 2,400 | shares compounds with TRPC6 inhibitor;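 active = membrane potential signal moved up or down beyond 5 SD of buffer control wells, in both duplicate plates, actives on both sides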
# TRPC4/MOR inh 2: second check of whether TRPC6 modulators also affect mouse TRPC4; HEK293 TRPC4/mu-opioid, membrane potential dye fluorescence; stimulated with maximal-effect DAMGO; shares compounds with TRPC6 inhibitor; inhibition, % at 10 µM; AID 488928; hit rate 55% among 2,400;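 active = drop in membrane potential signal beyond 5 SD of the control wells in both duplicate plates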;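 also: TRPC4 counter screen for TRPC6 hits run under conditions tuned for TRPC6 not TRPC4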
# TRPC6 inh conf: mouse TRPC6 channel inhibitors, confirmation, HEK293 cells, membrane potential dye, duplicate; shares compounds with TRPC6 inhibitor; ACh-evoked depolarization; inhibition, % at 10 µM; hit rate 43% among 3,300; AID 488960, 2010;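 active = fluorescence ratio falls more than 5 SD below the full-stimulation control mean, in both duplicate runs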;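 also: integrated fluorescence ratio of peak minus minimum over baseline after agonist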
# TRPC6 act conf: mouse TRPC6 channel activators, confirmation, HEK293 cells, membrane potential dye, duplicate | shares compounds with TRPC6 inhibitor | HEK293-TRPC6 membrane potential dye fluorescence, FDSS | activation, % at 10 µM | hit rate 11% among 2,800;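 active = ratio signal rise beyond 5 SD above unstimulated control wells' mean, seen in both duplicate runs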
# A number is an active result; n = inactive; u = inconclusive; x = no result given; + = active, no number; ! = not active in a repeat.
SMILES,TRPC4 PAM,TRPC6 inhibitor,Pemphigus Ab inh,TRPC4 inh,TRPC4 agonist,TRPC6 act,HEK293 MPD ctr-2,HEK293 MPD ctr 2-2,TRPC4/MOR mod,TRPC4/MOR inh 2,TRPC6 inh conf,TRPC6 act conf,others
CC[n+]1ccc2cc(OC)c(OC)cc2c1Cc1ccc(OC)c(OC)c1,n,-6.4,n,n,n,n,-232%,n,-40%,n,n,n,
O=C(Nc1ccncc1)Nc1ccc(Cl)cc1,n,n,n,n,n,n,x,x,x,x,x,x,
CCn1cc(C(=O)OCc2ccc(F)cc2)c(=O)c2ccc(C)nc21,n,-10,n,n,n,n,-340%,84%,-52%,65%,64%,n,
Cc1cc(Nc2ccc([N+](=O)[O-])cc2)c2ccccc2n1,n,n,n,n,n,n,x,x,x,x,x,x,
CC(C)C[C@@]12C(=O)N(c3cccc(F)c3)C(=O)N1[C@H](c1ccc(Cl)cc1)[C@@H]1C(=O)N(C3CCCCC3)C(=O)[C@@H]12,n,n,n,n,n,n,x,x,x,x,x,x,
COCCCn1c2nc3ccccc3nc2c2c(=O)n(-c3ccccc3OC)cnc21,n,n,x,n,n,n,x,x,x,x,x,x,
Cc1c(OCC(=O)NCCCN2CCCC2=O)ccc2c3c(c(=O)oc12)CCC3,n,-6.1,n,n,n,n,-105%,n,-19%,n,n,n,
Cc1cc(C)n(-c2nc(SCCN(C)C)c3c4c(sc3n2)CCCC4)n1,n,-6.1,n,n,95,n,n,n,n,72%,46%,n,
C/C(=N/OC(=O)c1c(-c2c(Cl)cccc2Cl)noc1C)c1cnccn1,n,-8.1,x,n,n,n,x,x,x,x,69%,n,TRPC4 spec 2=n;TRPC4 spec=n;HEK293 MPD ctr 2-1=27%;HEK293 MPD ctr-1=n
CN(C)CCNS(=O)(=O)c1ccc(N2CCc3ccccc32)c([N+](=O)[O-])c1,n,-7.2,x,n,n,n,-129%,n,-28%,73%,60%,n,
CCC(C)[C@H](NS(=O)(=O)c1ccc(C)cc1)C(=O)N1CCC(C(=O)N[C@@H](Cc2ccccc2)C(=O)O)CC1 (some centres not stated),n,n,n,n,n,n,x,x,x,x,x,x,
CN(CC(=O)Nc1ccc(OC(F)(F)F)cc1)C(=O)/C=C/c1cc2c(cc1[N+](=O)[O-])OCO2,x,x,n,x,x,x,x,x,x,x,x,x,
O=C1/C(=C\c2cc([N+](=O)[O-])ccc2O)SC(=S)N1Cc1ccc(Cl)cc1,21,n,n,n,137,51,+,n,284%,n,n,178%,
CCn1c(SCC(=O)N(C)CC(=O)Nc2ccc(OC)cc2)nnc1-c1ccco1,n,n,u,n,n,n,x,x,x,x,x,x,
Cc1cc(N2CCCCC2)nc2ccc(NC(=O)c3ccc(Br)o3)cc12,n,-8.78,n,n,n,n,x,x,x,x,50.7%,n,TRPC4 spec 2=71.5%;TRPC4 spec=-31.1%;HEK293 MPD ctr 2-1=n;HEK293 MPD ctr-1=-332.0%
O=C(CNc1cc(S(=O)(=O)N2CCCC2)ccc1OCC(F)(F)F)Nc1ccc(SC(F)F)cc1,n,n,n,n,n,n,x,x,x,x,x,x,
c1cc2c3c(cccc3c1)NC1(CCC3(CC1)Nc1cccc4cccc(c14)N3)N2,n,-6.86,n,n,n,n,x,x,x,x,n,n,TRPC4 spec 2=n;TRPC4 spec=-21.8%;HEK293 MPD ctr 2-1=n;HEK293 MPD ctr-1=-239.5%
COc1cccc(Nc2nc(NCC3CCCO3)c3ccccc3n2)c1 (configuration not stated),n,-11,n,n,n,n,n,n,-22%,74%,58%,n,
COC(=O)c1ccccc1NC(=O)c1cc[n+](C)cc1,n,-5.8,n,n,n,n,-200.5%,n,-33.0%,n,n,n,
Cn1nc(C(=O)NNC(=O)Cc2ccc(S(=O)(=O)N3CCOCC3)s2)c2ccccc2c1=O,x,x,n,x,x,x,x,x,x,x,x,x,
O=C(NCCN1CCOCC1)c1cnn2c(-c3ccccc3)cc(-c3ccccc3)nc12,n,-7.5,n,n,n,n,x,x,x,x,n,n,TRPC4 spec 2=n;TRPC4 spec=n;HEK293 MPD ctr 2-1=n;HEK293 MPD ctr-1=-130%
Clc1ccc(OCCCCCN2CCCC2)c(Br)c1,n,-5.1,n,n,n,n,121%,n,22%,34%,n,x,
COc1cccc(Cl)c1NC(=O)N1CCN(c2cc(C)nc3ccccc23)CC1,n,-9.74,n,n,n,n,-145.5%,n,-38.5%,74.5%,47.5%,n,
COc1ccc(NC(=O)NNC(=O)c2ccccc2-n2cccc2)cc1OC,n,n,n,n,n,n,x,x,x,x,x,x,
CC(C1CC2CCC1C2)n1c(-c2ccco2)n[nH]c1=S (configuration not stated),n,n,n,n,n,n,x,x,x,x,x,x,

# Bioassay records (PubChem BioAssay)
